Source: PubChem BioAssay
The source made the active and inactive calls.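 The calls were made as follows, unless noted: active = a full or partial loss of lipid-probe fluorescence in the fish gall bladder, intestine or both, judged by eye; inactive = no fluorescence loss, or compound toxic to the fish.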

How the values were obtained:
[1] = inhibitors of TNFa-induced NFkB p65 translocation, primary screen, imaging, HUVEC, MLSMR starter and 10KST1 sets (AID 438;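 active = inhibition above 20% together with a positive visual image hit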;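 also: compound added about 3h40 before a 20 min TNFalpha stimulation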;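 as to inhibition: signal is the nuclear over cytoplasmic p65 intensity ratio per well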); conditions: HUVEC TNFa-induced p65 nuclear translocation; cell count: measured here: nuclei count (cytotoxicity indicator), at 2.08 µM; inhibition: at 2 µM, stronger effect = higher value, 0% TNFa-plus-vehicle, 100% no-TNFa wells
[2] = inhibitors of E-selectin induction by TNFa, primary screen, imaging, HUVEC, immunofluorescence, MLSMR starter and 10KST1 sets (AID 487;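 active = visually confirmed hit in the image check and inhibition above 20%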;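 as to inhibition: signal is fraction of cell area covered by stained E-selectin grains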;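 as to nuclei count: 100% = median nuclei count of all wells on the same plate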); conditions: HUVEC TNFalpha-induced E-selectin immunofluorescence imaging, at 2 µM; inhibition: stronger effect = higher value; nuclei count: measured here: cell number, toxicity
[3] = DUSP6 inhibitors restoring Erk phosphorylation by chemical complementation, primary imaging in DUSP6-transfected HeLa (AID 609;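 active = compounds giving at least 50% inhibition in the cell-based MKP-3 phosphatase rescue imaging test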;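 as to inhibition: phospho-Erk level distribution per well compared with pooled transfected vehicle control wells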); conditions: HeLa MKP-3 transfected, phospho-Erk imaging KS statistic, at 10 µM, cells stimulated with TPA for 15 min
[4] = target: Dual specificity protein phosphatase 6 (Homo sapiens) (UniProt Q16828); experiment: as above; conditions: HeLa MKP-3 transfected, phospho-Erk imaging KS statistic; at 10 µM; stronger effect = higher value; cells stimulated with TPA for 15 min
Sequence of Dual specificity protein phosphatase 6 (Homo sapiens) (Q16828 whole entry, looked up): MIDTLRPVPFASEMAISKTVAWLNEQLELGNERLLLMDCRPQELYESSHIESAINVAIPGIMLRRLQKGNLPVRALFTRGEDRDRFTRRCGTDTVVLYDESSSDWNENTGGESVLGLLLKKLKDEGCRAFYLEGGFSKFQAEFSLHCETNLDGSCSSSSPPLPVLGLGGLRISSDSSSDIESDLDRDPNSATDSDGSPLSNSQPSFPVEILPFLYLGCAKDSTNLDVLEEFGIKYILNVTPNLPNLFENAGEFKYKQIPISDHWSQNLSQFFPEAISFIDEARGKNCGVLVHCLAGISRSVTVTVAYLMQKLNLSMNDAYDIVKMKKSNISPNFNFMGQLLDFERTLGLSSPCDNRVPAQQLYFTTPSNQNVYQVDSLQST

[5] = target: Voltage-gated potassium channel subunit beta-2 (Rattus norvegicus) (UniProt P62483); experiment: KvBeta enzyme negative modulators, primary screen, biochemical, NADPH fluorescence (AID 622;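 active = fluorescence slope higher than the sample average by over 3 SD, cut at about -0.22 in these data, passing the limit was not always enough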;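 also: slope of raw intensity against log time taken from 70 to 1610 s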); conditions: recombinant KvBeta, 4-cyanobenzaldehyde reduction, at 10 µM, stronger effect = higher value
Sequence of Voltage-gated potassium channel subunit beta-2 (Rattus norvegicus) (P62483 whole entry, looked up): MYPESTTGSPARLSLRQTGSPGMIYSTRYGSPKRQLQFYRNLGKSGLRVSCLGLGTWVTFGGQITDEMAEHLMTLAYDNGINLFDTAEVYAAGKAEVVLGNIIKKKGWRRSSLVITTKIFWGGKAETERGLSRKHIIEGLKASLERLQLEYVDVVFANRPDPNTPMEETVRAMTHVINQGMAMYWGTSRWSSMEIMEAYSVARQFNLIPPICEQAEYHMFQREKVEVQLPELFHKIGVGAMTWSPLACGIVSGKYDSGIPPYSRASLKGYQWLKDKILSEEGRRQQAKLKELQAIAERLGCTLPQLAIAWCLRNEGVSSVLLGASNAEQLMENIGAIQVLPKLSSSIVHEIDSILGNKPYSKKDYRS

[6] = target: Voltage-gated potassium channel subunit beta-2 (Rattus norvegicus) (UniProt P62483); experiment: KvBeta positive modulators, primary screen, biochemical, NADPH fluorescence (AID 623;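 active = NADPH fluorescence slope more negative than the mean of all samples by about 3 SD, 99.7% confidence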;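 also: fluorescence intensity change per second fitted from 20 to 320 s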); conditions: Recombinant KvBeta, NADPH fluorescence decrease slope, 10 min; at 10 µM; stronger effect = lower value
[7] = target: Alpha-2C adrenergic receptor (Homo sapiens) (UniProt P18825); experiment: modulators of alpha2C/GIRK thallium flux, primary screen, cell-based, HEK293 alpha2C/GIRK1/2 (AID 624;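 active = fluorescence slope after compound addition differing from the mean of all screened samples at 99.7% confidence, in either direction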;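 also: slope of fluorescence ratio to pre-addition baseline per second over 15 to 24 s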); conditions: thallium flux BTC fluorescence, at 10 µM, actives lie on both sides
Sequence of Alpha-2C adrenergic receptor (Homo sapiens) (P18825 whole entry, looked up): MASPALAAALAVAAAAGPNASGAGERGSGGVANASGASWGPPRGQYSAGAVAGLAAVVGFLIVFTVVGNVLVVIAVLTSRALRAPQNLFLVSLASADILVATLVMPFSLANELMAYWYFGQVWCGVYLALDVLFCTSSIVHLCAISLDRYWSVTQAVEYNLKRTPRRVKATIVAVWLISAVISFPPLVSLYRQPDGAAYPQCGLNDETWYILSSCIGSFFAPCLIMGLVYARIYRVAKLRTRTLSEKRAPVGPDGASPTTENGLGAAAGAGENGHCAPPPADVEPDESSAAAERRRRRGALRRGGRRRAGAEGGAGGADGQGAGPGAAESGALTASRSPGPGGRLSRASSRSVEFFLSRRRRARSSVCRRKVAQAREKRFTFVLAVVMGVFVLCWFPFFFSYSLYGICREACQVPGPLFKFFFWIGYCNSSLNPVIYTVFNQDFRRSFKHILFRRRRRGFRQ

[8] = inhibitors of larval lipid processing in zebrafish, primary screen, whole organism, PED6 fluorescence, gall bladder and intestine (AID 686); conditions: Zebrafish larvae PED6 lipid processing, fluorescence scoring; screened at 20 µM (by protocol);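 also: larvae 5 to 7 days old with five fish per well; signal comes from phospholipase A2 cleavage of quenched PED6 carried via bile; overnight exposure to compound and PED6 before scoring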
Outline: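 Also added: quenched phospholipase substrate PED6, 100 nM final, ingested by larvae; System: zebrafish larvae, 5-7 d; Quantity: 5 larvae per well; Compound: 20 µM single dose; Schedule: overnight compound and PED6 incubation; Read-out: visual per-well fluorescence inhibition score; Measured by: By-eye fluorescence microscopy; Medium: E3.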

[9] = inhibitors of Chlamydomonas gravitaxis, primary screen, whole organism, Chlamydomonas reinhardtii, WT vs cilia-less mutant, absorbance, 96-well (AID 463189;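 active = inhibition at or above 50% relative to wild type and mutant plate controls; inactive = inhibition below 50%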;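 also: 0% = wild type cc124 cells in DMSO and 100% = ciliumless bld1 mutant cells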); conditions: OD600 absorbance, 2 days, at 10 µM, stronger effect = higher value
[10] = measured here: cell density z-score
[11] = measured here: nuclear c-Myc green intensity z-score
[12] = measured here: nuclear pErk red intensity z-score, stronger effect = higher value

Structure (SMILES) | cell count [1] | inhibition [1] | inhibition [2] | nuclei count [2] [%] | z-score [3, 10] | z-score [3, 11] | z-score [3, 12] | inhibition [4] | fluorescence slope [5] | NADPH fluorescence slope [6] | slope [7] | outcome [8] | inhibition [9]
CCCCn1c(O)c(C=NCCCN(C)C)c(=O)[nH]c1=O | 445 | 4.1% (inactive) | -38.4% (inactive) | 117 | 1.16 | -1.01 | -0.649 | 4.25% (inactive) | -0.44 (inactive) | 2.3e-06 (inactive) | 0.0074 (inactive) | inactive | 10.3% (inactive)
CCc1nnc(NC(=O)CSc2nc(C)c3c(c2C#N)CCCC3)s1 | 613 | -13.4% (inactive) | -129% (inactive) | 189 | -0.0126 | 0.0813 | -0.0712 | -0.674% (inactive) | -0.446 (inactive) | 4.7e-06 (inactive) | 0.00625 (inactive) | inactive | 9.29% (inactive)
CC1(C)Cc2c(c(-c3ccccc3)nc3[nH][nH]c(=O)c23)CO1 | 666 | -17.1% (inactive) | -370% (inactive) | 162 | 0.742 | -0.0557 | 0.36 | -3.98% (inactive) | -0.513 (inactive) | -7.2e-05 (inactive) | 0.00403 (inactive) | inactive | 21% (inactive)
CC/C(C)=C1\SC(N2CCN(C(C)=O)CC2)=NC1=O | 475 | -8.5% (inactive) | -322% (inactive) | 208 | -0.503 | -0.13 | 0.531 | 4.37% (inactive) | -0.377 (inactive) | -3.8e-06 (inactive) | 0.00493 (inactive) | inactive | -1.03% (inactive)
COC(=O)C1=C(N)Oc2cc(C)oc(=O)c2C1c1ccncc1 (stereo not given) | 346 | -2.7% (inactive) | 29.3% (inactive) | 149 | -0.595 | -0.189 | 1.46 | -2.59% (inactive) | -0.404 (inactive) | -0.000149 (inactive) | 0.00558 (inactive) | active; weak signal in gallbladder and intestine | 28.1% (inactive)
C=CCc1c(C)c(C#N)c2nc3ccccc3n2c1N1CCN(C)CC1 | 528 | -23% (inactive) | -93.7% (inactive) | 150 | -0.94 | -0.784 | -1.36 | -15% (inactive) | -0.476 (inactive) | -2e-05 (inactive) | 0.00524 (inactive) | inactive | 7.97% (inactive)
CCCCNC(=O)c1c(N)n(/N=C/c2cccnc2)c2nc3ccccc3nc12 | 474 | 4.9% (inactive) | -130% (inactive) | 139 | 1.68 | -0.352 | 0.256 | 24.5% (inactive) | -0.456 (inactive) | 5.4e-07 (inactive) | 0.0052 (inactive) | inactive | 29% (inactive)
CCCCNC(=O)N1CCOCCOCCN(C(=O)NCCCC)CCOCC1 | 524 | -14.1% (inactive) | -164% (inactive) | 138 | 2.57 | -1.63 | -0.914 | 31.7% (inactive) | -0.55 (inactive) | -2.2e-05 (inactive) | 0.0049 (inactive) | inactive | 9.99% (inactive)
Cc1c(/C(O)=C2\C(=O)C(=O)N(CCN(C)C)C2c2cccnc2)cnn1-c1ccccc1 (stereo not given) | 512 | -1.7% (inactive) | -140% (inactive) | 139 | 1.11 | -1.54 | 0.165 | -8.76% (inactive) | -0.564 (inactive) | -7.1e-05 (inactive) | 0.00465 (inactive) | inactive | -1.73% (inactive)
CCCCn1c2nc3ccccc3nc2c2c(=O)n(CC(C)C)cnc21 | 391 | 2.5% (inactive) | 21.4% (inactive) | 141 | 0.699 | 0.544 | -0.343 | 17.4% (inactive) | -0.436 (inactive) | -9.3e-05 (inactive) | 0.00687 (inactive) | inactive | 33.2% (inactive)
